From ChEMBL document CHEMBL1128223 (J Med Chem, 1995)

Legend:
Mus musculus [1] = experiment: The no. of deaths of mice(infected with HT-29 cells) was reported at a dose of 3 mg/kg; assay type: functional
How it was run: (§1)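 HT29 s.c. xenografts in female nu/nu mice, 6 per group. Compound given s.c. in 0.1 M sodium acetate pH 5, twice weekly for 5 weeks. Body weights monitored; mean body weight loss and deaths recorded per dose group. Dose range included the highest dose from a dose-ranging study in naive mice, in which ≥30% weight loss was considered lethal.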

Mus musculus [2] = experiment: In vivo efficacy of tumor growth ratio(T/B) of compound was calculated by using the HT-29 Human colon Xenograft model in mice at a dose of 9 mg/kg; assay type: functional
How it was run: (§2)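 Female nu/nu mice (18–24 g) given 10^6 HT29 cells subcutaneously in the left axillary flank. Grouped at 6 per dose with matched body weight and palpable tumor of about 150 mm². Compound in 0.1 M sodium acetate pH 5, 0.2 mL s.c., twice weekly for 5 weeks. Volume = length × width²/2 by calipers. T/B = end-of-treatment mean volume divided by initial mean volume.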

Mus musculus [3] = experiment: The body weight loss was measured in mice in vivo by using the HT-29 Human colon Xenograft model at a dose of 6 mg/kg; assay type: functional
How it was run: (§3)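 HT29 subcutaneous flank xenografts in female nu/nu mice, 6 per group. Compound in 0.1 M acetate buffer pH 5, 0.2 mL s.c., twice weekly for 5 weeks. Body weight monitored twice weekly. Value is group mean body weight loss, with ≥30% loss considered lethal. Dose ceiling set beforehand by dose-ranging in naive mice on the same schedule.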

Mus musculus [4] = experiment: (§4) The no. of deaths of mice(infected with HT-29 cells) was reported at a dose of 9 mg/kg; assay type: functional; how it was run: as §1
Mus musculus [5] = experiment: The no. of deaths of mice(infected with HT-29 cells) was reported at a dose of 6 mg/kg; assay type: functional; how it was run: as §1
LOX IMVI = experiment: Cytotoxicity was determined in vitro in LOX cells (melanoma) of human tumor cell lines by using MTT assay; assay type: functional, cell-based
How it was run: (§5)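 Cells grown in α-MEM with 15% heat-inactivated FBS, 2 mM L-glutamine, 1 mM pyruvate, insulin and nonessential amino acids at 37 °C, 5% CO2. Seeded at 1500–4000 cells/well and allowed to adhere overnight. Exposed to compound for 48 h, then to fresh medium for 48 h, in quadruplicate per concentration. MTT for 4 h, dye extracted in DMSO, A570 read. IC50 (50% cell kill) from four-parameter logistic fit.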

[6] = MDR ratio as the ratio of IC50 value against SKVLB to that of SKOV3,; assay type: functional
Mus musculus [7] = experiment: In vivo efficacy of tumor growth ratio(T/B) of compound was calculated by using the HT-29 Human colon Xenograft model in mice at a dose of 3 mg/kg; assay type: functional
How it was run: (§6)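 Female nu/nu mice, 10⁶ HT29 cells implanted subcutaneously in the flank. Groups of 6 started at about 150 mm2 palpable tumor. Compound in 0.1 M sodium acetate pH 5 given s.c. twice weekly for 5 weeks. Tumor volume from calipers as length × width²/2. T/B is mean volume at end of treatment divided by mean initial volume.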

HT-29 [8] = experiment: Cytotoxicity was determined in vitro in HT-29 cells(colon) of human tumor cell lines by using MTT assay; assay type: functional, cell-based
How it was run: (§7)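 MTT microculture tetrazolium assay. Cells grown in α-MEM with 15% heat-inactivated FBS, glutamine, pyruvate, insulin and nonessential amino acids at 37 °C, 5% CO2. Seeded at 1500–4000 cells/well and allowed to adhere overnight. Exposed to compound for 48 h, then fresh medium for 48 h, quadruplicate per concentration. MTT 4 h, dye extracted in DMSO, A570 read. IC50 (50% cell kill) from four-parameter logistic fit.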

Mus musculus [9] = experiment: The body weight loss was measured in mice in vivo by using the HT-29 Human colon Xenograft model at a dose of 9 mg/kg; assay type: functional; how it was run: as §3
SK-OV-3 = experiment: Cytotoxicity was determined in vitro in SK-OV-3 cells (ovarian) of human tumor cell lines by using MTT assay; assay type: functional, cell-based; how it was run: as §7
Mus musculus [10] = experiment: The no. of deaths of mice(infected with HT-29 cells) was reported at a dose of 12 mg/kg; assay type: ADME, organism-based; set-up: dose 12 mg/kg; conditions: in vivo; how it was run: as §1
Mus musculus [11] = experiment: The body weight loss was measured in mice in vivo by using the HT-29 Human colon Xenograft model at a dose of 12 mg/kg; assay type: functional; how it was run: as §3
Mus musculus [12] = experiment: The body weight loss was measured in mice in vivo by using the HT-29 Human colon Xenograft model at a dose of 3 mg/kg; assay type: functional; how it was run: as §1
T47D = experiment: Cytotoxicity was determined in vitro in T47D cells(breast) of human tumor cell lines by using MTT assay; assay type: functional, cell-based; how it was run: as §5
Mus musculus [13] = experiment: In vivo efficacy of tumor growth ratio(T/B) of compound was calculated by using the HT-29 Human colon Xenograft model in mice at a dose of 6 mg/kg; assay type: functional; how it was run: as §2
SK-VLB = experiment: Cytotoxicity was determined in vitro in SKVLB cells(ovarian with upregulated MDRp-glycoprotein) of human tumor cell lines by using MTT assay; assay type: functional, cell-based; how it was run: as §7
Mus musculus [14] = experiment: In vivo efficacy of tumor growth ratio(T/B) of compound was calculated by using the HT-29 Human colon Xenograft model in mice at a dose of 12 mg/kg; assay type: functional; how it was run: as §2
Mus musculus [15] = experiment: The body weight loss was measured in mice in vivo by using the HT-29 Human colon Xenograft model at a dose of 1 mg/kg; assay type: functional; how it was run: as §1
Mus musculus [16] = experiment: The body weight loss was measured in mice in vivo by using the HT-29 Human colon Xenograft model at a dose of 4 mg/kg; assay type: functional; how it was run: as §1
Mus musculus [17] = experiment: In vivo efficacy of tumor growth ratio(T/B) of compound was calculated by using the HT-29 Human colon Xenograft model in mice at a dose of 1 mg/kg; assay type: functional; how it was run: as §6
Mus musculus [18] = experiment: The no. of deaths of mice(infected with HT-29 cells) was reported at a dose of 2 mg/kg; assay type: functional; how it was run: as §1
Mus musculus [19] = experiment: In vivo efficacy of tumor growth ratio(T/B) of compound was calculated by using the HT-29 Human colon Xenograft model in mice at a dose of 4 mg/kg; assay type: functional; how it was run: as §6
Mus musculus [20] = experiment: In vivo efficacy of tumor growth ratio(T/B) of compound was calculated by using the HT-29 Human colon Xenograft model in mice at a dose of 2 mg/kg; assay type: functional; how it was run: as §6
Mus musculus [21] = experiment: The no. of deaths of mice(infected with HT-29 cells) was reported at a dose of 1 mg/kg; assay type: functional; how it was run: as §1
Mus musculus [22] = experiment: The no. of deaths of mice(infected with HT-29 cells) was reported at a dose of 4 mg/kg; assay type: functional; how it was run: as §1
Mus musculus [23] = experiment: The body weight loss was measured in mice in vivo by using the HT-29 Human colon Xenograft model at a dose of 2 mg/kg; assay type: functional; how it was run: as §1
Mus musculus [24] = experiment: The no. of deaths of mice(infected with HT-29 cells) was reported at a dose of 11 mg/kg; assay type: functional; how it was run: as §1
Mus musculus [25] = experiment: In vivo efficacy of tumor growth ratio(T/B) of compound was calculated by using the HT-29 Human colon Xenograft model in mice at a dose of 5 mg/kg; assay type: functional; how it was run: as §2
Mus musculus [26] = experiment: as §4; assay type: ADME, organism-based; set-up: dose 9 mg/kg; conditions: in vivo; how it was run: as §1
Mus musculus [27] = experiment: The no. of deaths of mice(infected with HT-29 cells) was reported at a dose of 7 mg/kg; assay type: functional; how it was run: as §1
Mus musculus [28] = experiment: The body weight loss was measured in mice in vivo by using the HT-29 Human colon Xenograft model at a dose of 11 mg/kg; assay type: functional; how it was run: as §3
Mus musculus [29] = experiment: The body weight loss was measured in mice in vivo by using the HT-29 Human colon Xenograft model at a dose of 5 mg/kg; assay type: functional; how it was run: as §3
Mus musculus [30] = experiment: The no. of deaths of mice(infected with HT-29 cells) was reported at a dose of 5 mg/kg; assay type: functional; how it was run: as §1
HT-29 [31] = experiment: In vivo efficacy of tumor growth ratio(T/B) of compound was calculated by using the HT-29 Human colon Xenograft model in mice at a dose of 7 mg/kg; assay type: functional; how it was run: as §2
Mus musculus [32] = experiment: The body weight loss was measured in mice in vivo by using the HT-29 Human colon Xenograft model at a dose of 7 mg/kg; assay type: functional; how it was run: as §3
Mus musculus [33] = experiment: In vivo efficacy of tumor growth ratio(T/B) of compound was calculated by using the HT-29 Human colon Xenograft model in mice at a dose of 11 mg/kg; assay type: functional; how it was run: as §2

Row | Compound | Deaths (Mus musculus [1]) | Efficacy (Mus musculus [2]) | IC50 (LOX IMVI) [nM] | MDR ratio [6] | Efficacy (Mus musculus [7]) | IC50 (HT-29 [8]) [nM] | BW loss (Mus musculus [9]) [%] | IC50 (SK-OV-3) [nM] | BW loss (Mus musculus [12]) [%] | IC50 (T47D) [nM] | IC50 (SK-VLB) [nM] | further results
1 | CC[C@@]1(O)C(=O)OCc2c1cc1n(c2=O)Cc2c-1nc1cc3c(cc1c2CN1CCN(C)CC1)OCCO3.O=C(O)C(F)(F)F | 0 | 0.8 | 1 | 6 | 5.5 | 6 | 7 | 16 | 8 | 38 | 102 | BW loss (Mus musculus [3]): 5%; Deaths (Mus musculus [4]): 0; Deaths (Mus musculus [5]): 0; Deaths (Mus musculus [10]): 2; BW loss (Mus musculus [11]): 22%; Efficacy (Mus musculus [13]): 1.6; Efficacy (Mus musculus [14]): 0.4
2 | CC[C@@]1(O)C(=O)OCc2c1cc1n(c2=O)Cc2c-1nc1cc3c(cc1c2CCl)OCCO3 | – | – | – | 2 | – | 13 | – | 4 | – | – | 8 | –
3 | CC[C@@]1(O)C(=O)OCc2c1cc1n(c2=O)Cc2c-1nc1cc3c(cc1c2CN1CCN(C)CC1)OCO3.O=C(O)C(F)(F)F | 0 | – | 0.5 | – | 0.9 | 2 | – | 4 | 12 | 30 | 17 | BW loss (Mus musculus [15]): 11%; BW loss (Mus musculus [16]): 20%; Efficacy (Mus musculus [17]): 6.4; Deaths (Mus musculus [18]): 0; Efficacy (Mus musculus [19]): 0.6; Efficacy (Mus musculus [20]): 1.7; Deaths (Mus musculus [21]): 0; Deaths (Mus musculus [22]): 0; BW loss (Mus musculus [23]): 8%
4 | CC[C@@]1(O)C(=O)OCc2c1cc1n(c2=O)Cc2cc3c(CN(C)C)c(O)ccc3nc2-1 [TOPOTECAN] | – | 4.3 | 5 | – | – | 25 | 17 | 44 | – | 104 | 149 | Deaths (Mus musculus [24]): 0; Efficacy (Mus musculus [25]): 8.6; Deaths (Mus musculus [26]): 2; Deaths (Mus musculus [27]): 0; BW loss (Mus musculus [28]): 23%; BW loss (Mus musculus [29]): 15%; Deaths (Mus musculus [30]): 0; Efficacy (HT-29 [31]): 7; BW loss (Mus musculus [32]): 11%; Efficacy (Mus musculus [33]): 2.9
5 | COc1cccc2c1C(=O)c1c(O)c3c(c(O)c1C2=O)C[C@@](O)(C(=O)CO)C[C@@H]3O[C@H]1C[C@H](N)[C@H](O)[C@H](C)O1 [DOXORUBICIN] | – | – | 42 | 160 | – | 331 | – | 36 | – | 72 | 5650 | –
6 | CC[C@@]1(O)C(=O)OCc2c1cc1n(c2=O)Cc2cc3ccccc3nc2-1 [CAMPTOTHECIN] | – | – | 48 | – | – | 46 | – | 37 | – | 207 | 41 | –
